Assay results of several laboratories.
Compare with care: the assays were run in different laboratories.
Cell line: HCT-15
Read-out: cell growth or viability

Structure (SMILES)	method	concentration	time	measurement	value
COc1cc(Nc2nccc(-c3cnn4nc(OC)ccc34)n2)cc(C(F)(F)F)c1	ATP luminescence	–	–	IC50	360 nM
S=C([S][Au-][P+](CCCCCC[P+]([Au-][S]C(=S)n1cccn1)(c1ccccc1)c1ccccc1)(c1ccccc1)c1ccccc1)n1cccn1	–	–	–	GI50	2880 nM
COc1cccc(Oc2ccccc2NC(=O)CNC(=O)c2cccc3ccccc23)c1	SRB	–	48 h	GI50	129 nM
CC(C)[C@H](N)c1nc2cc(-c3ccncc3F)sc2c(=O)[nH]1	MTT	–	–	IC50	301 nM
[Se]=c1n(C23CC4CC(CC(C4)C2)C3)ccn1C12CC3CC(CC(C3)C1)C2	MTT	–	72 h	IC50	8300 nM
Cc1cc(C)n(C(=S)[S][Au][PH](CCCCCC[PH]([Au][S]C(=S)n2nc(C)cc2C)(c2ccccc2)c2ccccc2)(c2ccccc2)c2ccccc2)n1	–	–	–	GI50	1120 nM
O=C(O)CCCc1ccccc1	MTT	–	72 h	IC50	> 50000 nM
Cc1c(C)n(-c2c(C(C)C)cccc2C(C)C)c(=[Se])n1-c1c(C(C)C)cccc1C(C)C	MTT	–	72 h	IC50	16200 nM
COc1cccc2c1C(=O)c1c(O)c3c(c(O)c1C2=O)C[C@@](O)(C(=O)CO)C[C@@H]3O[C@H]1C[C@H](N)[C@H](O)[C@H](C)O1	MTT	–	24 h	IC50	6600 nM
COc1ccc(C(=O)/C=C/c2ccc3c(c2)OCCO3)cc1S(N)(=O)=O	SRB	10 µM	–	inhibition	58%
CC(C)c1cccc(C(C)C)c1-n1ccn(-c2c(C(C)C)cccc2C(C)C)c1=[Se]	MTT	–	72 h	IC50	14800 nM
COc1ccc(C(=O)/C=C/c2cccc(Cl)c2Cl)cc1S(N)(=O)=O	SRB	–	48 h	GI50	1300 nM
CC(C)C[C@H](NC(=O)[C@H](Cc1ccccc1)NC(=O)c1cnccn1)B(O)O	ATP luminescence	–	–	IC50	9.6 nM
